Scp-1 inhibitor = inhibitors of human Scp-1 phosphatase. Recombinant Scp1, phosphopeptide, malachite green phosphate absorbance. AID 493091. Q9GZU7. hit rate 0.88% among 340,000. inhibition, % at 20 µM;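 active means inhibition above about 50% at 20 µM, limit read from the data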
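Material: truncated SCP-1 phosphatase (76-261aa) / Buffer or medium: 50 mM Tris acetate pH 5.5, 0.005% Tween-20, 10 mM MgCl2 / Compound dosing: one concentration, 20 µM, with 1.0% DMSO / Incubation: 45 min room-temperature reaction, 5 min colour, 30 min stabiliser / Detection: colorimetric free-phosphate detection, absorbance 630 nm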
STEP inh = STEP (human) phosphatase inhibition; inhibition, % at 20 µM; AID 588621; recombinant STEP, OMFP fluorogenic substrate, fluorescence; P54829; hit rate 0.25% among 360,000;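 active means inhibition at 20 µM, scaled per plate between control wells, above about 37%, limit read from the data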
Target sequence (P54829 whole entry, looked up): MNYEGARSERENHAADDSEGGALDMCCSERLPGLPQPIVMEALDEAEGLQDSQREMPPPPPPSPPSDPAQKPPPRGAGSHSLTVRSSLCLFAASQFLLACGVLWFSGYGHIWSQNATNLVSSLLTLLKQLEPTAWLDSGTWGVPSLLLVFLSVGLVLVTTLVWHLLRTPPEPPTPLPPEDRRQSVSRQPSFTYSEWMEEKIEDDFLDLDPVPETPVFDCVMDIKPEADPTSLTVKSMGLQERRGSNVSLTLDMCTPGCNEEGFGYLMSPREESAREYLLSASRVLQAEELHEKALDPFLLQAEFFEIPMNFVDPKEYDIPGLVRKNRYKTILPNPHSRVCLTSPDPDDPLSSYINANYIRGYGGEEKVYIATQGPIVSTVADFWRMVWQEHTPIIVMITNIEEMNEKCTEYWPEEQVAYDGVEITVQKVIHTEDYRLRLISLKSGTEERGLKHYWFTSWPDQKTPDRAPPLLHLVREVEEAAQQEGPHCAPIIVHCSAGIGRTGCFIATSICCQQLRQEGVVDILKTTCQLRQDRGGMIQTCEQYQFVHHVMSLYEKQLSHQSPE
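Test system: STEP tyrosine phosphatase / Reagent: OMFP at 25 µM / Doses: 20 µM, 1% DMSO / Read-out: percent inhibition scaled to no-enzyme and uninhibited-enzyme controls, plate-pattern corrected / Detection: FITC-channel fluorescence of OMFP product / Medium: Bis-Tris buffer pH 6.0, 2.5 mM DTT, 0.005% Tween 20 / Schedule: 20 min at room temperature, dark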
DNMT1 inh = inhibitors of human DNMT1; P26358; DNMT1 molecular beacon, Hinp1I cleavage, fluorescence; inhibition (reported as % activation of signal), % at 10 µM; hit rate 0.83% among 360,000; in the data active means inhibition above about 50%
LMPTP block = LMPTP (human) inhibition | recombinant LMPTP-A, OMFP fluorogenic substrate, fluorescence intensity | hit rate 0.22% among 360,000 | P24666 | inhibition, % at 20 µM;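 active means compounds that cut the enzyme signal by at least half of the control window in the single-dose screen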
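Material: LMPTP-A; amount: 0.625 nM enzyme; doses: single 20 µM dose; times: reaction 50 min, room temperature, dark; technique: fluorescence intensity of OMFP turnover product; benchmarks: no-enzyme and uninhibited controls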
SUMO1-SIM PPI = modulators of human SUMO1-mediated protein-protein interactions. SUMO1 binding to a labelled peptide, TR-FRET, 1 h. hit rate 0.33% among 360,000. inhibition, % at 20 µM; in the data active means inhibition above about 37%
Target sequence (P63165 whole entry, looked up): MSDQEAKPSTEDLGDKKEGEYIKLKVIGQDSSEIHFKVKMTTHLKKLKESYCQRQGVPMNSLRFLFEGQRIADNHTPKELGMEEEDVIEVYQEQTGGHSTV
NadD block = NadD (S. aureus) enzyme inhibition | purified NadD enzyme, colorimetric absorbance read-out | hit rate 0.78% among 360,000 | inhibition, % at 20 µM; in the data active means inhibition above about 26%
DNMT1 interf DR = counter-screen for DNMT1 inhibitors: spectral interference, dose response. shares compounds with DNMT1 inh. molecular beacon fluorescence. IC50, µM. 200 tested, under 10 active. AID 602382; call rule not given here
DNMT1 inh conf = DNMT1 inhibition confirmation, single concentration | shares compounds with DNMT1 inh | DNMT1 molecular beacon HinP1I cleavage, fluorescence | inhibition, % at 10 µM | hit rate 8% among 2,300;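 active means average inhibition of at least 30% in the single-concentration confirmation test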
DNMT1 interf = beacon fluorescence artifact counter-screen. shares compounds with DNMT1 inh. DNMT1 molecular beacon spectral interference counterscreen, fluorescence 485/520. activation (fluorescence interference), % at 10 µM. hit rate 1% among 2,300;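 active means activation of at least 30% at 10 µM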;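 further: DNMT1 catalytic domain with a HinP1I cleavage step and a FAM/dabcyl DNA beacon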
A number is an active result; 0 = inactive; - = not tested or not shown; + = active, no number. The list is not random: actives were taken first. Their share in the collection is about 2.3%.

SMILES	Scp-1 inhibitor	STEP inh	DNMT1 inh	LMPTP block	SUMO1-SIM PPI	NadD block	DNMT1 inh conf	DNMT1 interf	others
CCOc1ccc2noc3c2c1C(=O)c1ccccc1-3	0	0	+	0	0	0	139.6	134.4
CCCS(=O)(=O)N1CCCC(C(=O)Oc2ccc(OC)cc2)C1 (configuration not stated)	0	0	82.7	0	0	0	0	0
COc1cc(NC(=O)Cc2cccc3ccccc23)c(C(=O)O)cc1OC	0	0	0	0	0	0	-	-
CCOC(=O)c1[nH]c(C)c(C(=O)OCC(=O)N2CCc3ccccc32)c1C	0	0	0	0	0	0	-	-
Cn1cnnc1SCC(=O)Nc1sc2c(c1C#N)CCCCC2	0	0	0	0	0	0	-	-
O=C(CCNS(=O)(=O)c1ccccc1)Nc1ccccc1	0	0	0	0	0	0	-	-
Cc1c(NS(=O)(=O)c2cc(C(=O)O)ccc2Cl)c(=O)n(-c2ccccc2)n1C	0	0	0	0	0	0	-	-
Cc1ccc(C)c(N2CCN(CCCNC(=O)Cn3c(=O)c4cccn4c4cccnc43)CC2)c1	0	0	0	0	0	0	-	-
CCN(CC)C(=O)Cn1cc(C(=O)C(=O)N(CC)C2CCCCC2)c2ccccc21	0	0	0	0	0	0	-	-
O=C(Nc1nnc([C@@H]2C[C@H](O)[C@@H](CO)O2)s1)NC(c1ccccc1)c1ccccc1	-	0	0	0	0	0	-	-
C=CCC1NS(=O)(=O)OCC1C(C)C (configuration not stated)	0	0	50.5	0	0	0	0	0
O=C1NC(=S)S/C1=C\c1ccc(SCc2ccccc2)o1	0	0	82	0	0	0	0	0
O=C(C[C@H]1C/C=C\C[C@H](Cc2ccc(F)cc2)C(=O)O[C@@H](c2ccccc2)CNC1=O)N[C@@H](CO)Cc1ccccc1	0	0	63	0	0	0	0	0
Cc1ccc(-n2nc3ccc(NC(=O)/C=C/c4ccco4)cc3n2)cc1	0	0	103.9	0	0	0	0	0
CCOC(=O)c1ccc(N/N=C/c2cc(Br)cc([N+](=O)[O-])c2O)cc1	0	0	70.0	0	0	0	0	0
O=C(CN(Cc1ccc(Br)cc1)S(=O)(=O)c1ccccc1)NCc1ccccn1	0	0	87	0	0	0	0	0
COc1ccc2[nH]c(C)c(-c3csc(N)n3)c2c1	0	0	82	0	0	0	0	0
COc1ccc(C(=O)CN2CCN(CCN3C(=O)c4cccc5cccc(c45)C3=O)CC2)cc1	0	0	0	0	0	0	-	-
Cn1cc(C(=O)NS(=O)(=O)Nc2ccc(Br)cn2)c2ccccc21	0	0	0	0	0	0	-	-
CCC1=NN2C(=N)/C(=C/c3c(C)nn(-c4ccccc4)c3Cl)C(=O)N=C2S1	0	0	0	0	0	0	-	-
COCCN1C(=O)/C(=C2/C(=O)N(CC(=O)Nc3ccccc3Cl)c3ccccc32)SC1=S	0	0	0	0	0	0	-	-
CC(NC(=O)c1cc2cc([N+](=O)[O-])ccc2oc1=O)C1CCCO1 (configuration not stated)	0	0	0	0	0	0	-	-
COc1ccc(-c2nc(CCNC(=O)c3ccco3)cs2)cc1OC	0	0	83	0	0	0	0	0
CCOC(=O)C1CCCN(C(=O)c2oc3ccccc3c2C)CC1 (configuration not stated)	-	0	0	0	0	0	-	-
Cc1ccc(CNC(=O)/C=C/c2ccc(Br)o2)cc1	0	0	0	0	0	0	-	-
SMILES	Scp-1 inhibitor	STEP inh	DNMT1 inh	LMPTP block	SUMO1-SIM PPI	NadD block	DNMT1 inh conf	DNMT1 interf	others
CC(=O)[C@@]1(O)CC[C@H]2[C@@H]3C[C@H](C)C4=CC(=O)C=C[C@]4(C)[C@@]3(F)[C@@H](O)C[C@@]21C	0	0	80	0	0	0	0	0
COC(=O)CCNC(=O)c1ccc2nc(Cc3ccc(OC)cc3)oc2c1	0	0	0	0	0	0	-	-
Cc1ccc(-c2nnc(SCC(=O)Nc3sc(C)c(C)c3C#N)n2C)cc1	0	0	52	0	0	0	0	0
C=C1C(=O)OC2C1CCC(C)=C1C(=O)C3OC3(C)C12 (configuration not stated)	0	0	72	0	0	0	0	0
Cc1ccc(C(C(=O)NCC2CCCO2)N(Cc2ccccc2F)C(=O)Cn2nnc(-c3cccs3)n2)cc1 (configuration not stated)	0	0	0	0	0	0	-	-
Cc1ccc(NC2=CC(=O)C(=O)c3ccccc32)cc1	0	0	0	0	0	0	-	-
CC(=O)c1ccc(NC(=O)C(C)Oc2ccc(N(C)S(=O)(=O)c3ccc(C)cc3)cc2)cc1 (configuration not stated)	0	0	0	0	0	0	-	-
COc1ccccc1CN1CC(C(=O)NCc2c(F)ccc(C)c2F)CCC1=O (configuration not stated)	0	0	0	0	0	0	-	-
Cc1cc(C)cc(Nc2nc(-c3ccc(S(=O)(=O)N4CCCC4)cc3)cs2)c1	0	0	96.5	0	0	0	0	0
COc1ccccc1C#Cc1cnc2c(c1)C(=O)N([C@H](C)CO)C[C@H](C)[C@@H](CN(C)S(=O)(=O)c1cn(C)cn1)O2	-	0	100.5	0	0	0	0	0
Cc1ccc(-c2cc(C(=O)Nc3ccc(S(=O)(=O)N4CC(C)OC(C)C4)cc3)[nH]n2)c(O)c1 (configuration not stated)	0	0	123.8	0	0	0	0	0
CCn1cc(C(=O)O)c(=O)c2cc(F)c(N3CCN(S(=O)(=O)c4ccc(NC(C)=O)cc4)CC3)cc21	0	0	0	0	0	0	-	-
O=C1NC[C@H](Cc2ccccc2)N(C[C@H]2CCCN2C[C@H](Cc2ccccc2)N2C[C@H](Cc3ccccc3)N(CC3CCCCCC3)C(=O)C2=O)C1=O	0	0	0	0	0	0	-	-
Cc1ccc(NC(=O)/C(=C\c2ccc([N+](=O)[O-])cc2)NC(=O)c2ccccc2)cc1	0	0	0	0	0	0	-	-
Cc1csc2nc(O)c(C(=O)NC3CCCCC3)c(=O)n12	0	0	0	0	0	0	-	-
CC(CC(=O)c1cccs1)CC(=O)c1cccs1	0	0	0	0	0	0	-	-
CC(C)OCCCNC(=O)c1c(N)n(/N=C/c2cccs2)c2nc3ccccc3nc12	0	0	60	0	0	0	0	0
O=c1c2c(nc3nc(Cc4ccccc4)[nH]n13)CCC2	0	0	60.5	0	0	0	0	0
O=C(O)CCCCC1SCC2NC(=O)NC21 (configuration not stated)	0	0	81.5	0	0	0	0	0

Compound activity deposited in PubChem BioAssay by Sanford-Burnham Center for Chemical Genomics.
